STAT1 act = STAT1 signaling activators, primary screen, cell-based, HTS, luciferase reporter; NIH 3T3 STAT1-luciferase reporter, IFN-gamma, luminescence; 100% = IFN-gamma alone, no compound; activation (% of control), % at 5.5 µM; hit rate 2.6% among 200,000; AID 932, 2007;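 active = activation above the screen-wide mean activation plus 3 SD, cut at about 130% in these data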;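 note: raw ratio to IFN-gamma control signal so 100% means no change and 0% no light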
APP 5'UTR act = activators of APP 5'UTR luciferase reporter, primary screen, SH-SY5Y cells; SH-SY5Y APP 5'UTR luciferase reporter, luminescence; zero percent = DMSO vehicle wells; activation, % at 2 µM; hit rate 1% among 190,000; AID 1276, 2008;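 active = activation above a set limit, based on mean plus 3 SD of controls, cut at about 140% in these data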
STAT1 blocker = STAT1 signaling inhibitors, primary screen, cell-based, HTS, luciferase reporter; inhibition, % at 5.5 µM; hit rate 0.35% among 200,000; NIH 3T3 STAT1-luciferase reporter, IFN-gamma, luminescence; AID 920, 2007;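 active = inhibition above a set limit, the mean inhibition across all tested compounds plus 3 SD, cut at about 34% in these data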;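 note: 0% = IFN-gamma with DMSO and 100% = IFN-gamma with 300 µM nifuroxazide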
NF-kB expr up = activators of NF-kB expression in neurons, primary screen, cell-based, HTS | hit rate 1.6% among 190,000 | AID 1239, 2008 | human neuronal cells, NF-kB reporter expression; stronger effect = higher value | fold change at 12.5 µM; in the data active = fold change above about 3.3
STAT3 inh-1 = IL-6 driven STAT3 reporter inhibitors, primary screen, U3A cells, luciferase, luminescence, MLSCN library; inhibition, % at 5.5 µM; hit rate 0.89% among 190,000; IL-6 STAT3-luciferase reporter; host cell line lacks STAT1; AID 862, 2007;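 active = inhibition above the mean inhibition across all screened compounds plus 3 SD, cut at about 44% in these data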;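 note: 0% = DMSO only wells and 100% = 100 µM nifuroxazide control wells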
STAT3 activator = IL-6 driven STAT3 reporter potentiators, primary screen, U3A cells, luciferase, luminescence, MLSCN library; IL-6 STAT3-luciferase reporter; 100% = signal with IL-6 EC80 alone; activation (% of control), % at 5.6 µM; hit rate 0.91% among 190,000;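 active = activation above the screen-wide mean of compound activation plus 3 SD, cut at about 130% in these data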;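 note: 0% = background luminescence of wells with medium and substrate only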
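Material: human U3A cells carrying STAT3-luciferase construct. Measured by: reporter luminescence signal. Timing: compound 1 h, then IL-6 6 h at 37 °C.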
STAT3 inh-2 = STAT3 reporter inhibitors, retest of hits, confirmation, U3A cells, luciferase, luminescence | shares compounds with STAT3 inh-1 | IL-6 STAT3 luciferase reporter; cell line lacks STAT1 | inhibition, % at 5.7 µM | hit rate 45% among 1,200 | AID 1265, 2008;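 active = inhibition above the hit cutoff computed for the primary STAT3 screen, cut at about 44% in these data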;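 note: 0% = IL-6 plus DMSO and 100% = IL-6 plus nifuroxazide control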
NFkB inh STAT3ct = NF-kB reporter inhibitors in human cells, confirmation, counter-screen for STAT3 inhibitor project, cell-based, HEK293T, luciferase, TNF-alpha stimulus; TNF-alpha induced; shares compounds with STAT3 inh-1; inhibition, % at 5.7 µM; hit rate 36% among 1,200;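 active = inhibition above the mean of solvent-only control wells plus 3 SD, cutoff set per campaign, cut at about 13% in these data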;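 note: 0% = TNF-alpha with DMSO and 100% = TNF-alpha with MG high control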
STAT1 inh 2 = STAT1 reporter inhibitors, IFN-gamma induced, confirmation, counter-screen for STAT3 inhibitor project, cell-based, NIH 3T3, luciferase luminescence; NIH 3T3 STAT1-luciferase reporter; shares compounds with STAT3 inh-1; inhibition, % at 5.7 µM; AID 1317, 2008; hit rate 27% among 1,200;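 active = inhibition above the mean plus 3 SD of solvent-only control wells, limit set per screening run, cut at about 16% in these data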;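 note: 0% = DMSO with IFN-gamma and 100% = nifuroxazide control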
An asterisk follows results filed as active; · = no result shown. An excerpt weighted towards active compounds, which were near 4.9% of everything screened.

SMILES	STAT1 act	APP 5'UTR act	STAT1 blocker	NF-kB expr up	STAT3 inh-1	STAT3 activator	STAT3 inh-2	NFkB inh STAT3ct	STAT1 inh 2
Cc1ccc(C)n1-c1ccc(-c2ccnc(N)n2)cc1	108	-4	-9	0.93	45*	66	3	-4	-28
Oc1ccccc1Nc1nc(NCC2CCCO2)c2ccccc2n1 (centres undefined)	96	-5	4	0.72	50*	64	33	-7	0
N=c1c2c(n(Cc3ccc(Br)cc3)c3c1CCC3)CCCC2	83	3	19	0.86	63*	48	49*	1	22*
O=C1C=C(NC2=CC3OC(c4ccccc4)OCC3OC2=O)CCC1 (centres undefined)	84	-13	18	0.96	51*	57	36	21*	18*
COC(=O)c1ccccc1NC(=O)Nc1ccc(Br)cn1	108	23	-8	1.5	12	92	·	·	·
CCCCc1ccc(Nc2ncnc3nc[nH]c23)cc1	93	100	8	2.9	52*	63	41	-18	2
CCOC(=O)c1nn(-c2ccc(F)cc2)c2c1CC/C2=C/c1ccccc1	97	-5	4	1.2	-2	98	·	·	·
Cc1cnc(NC(=O)c2nn(C)cc2[N+](=O)[O-])s1	83	-34	15	0.52	58*	54	20	12	-6
N#Cc1c(NC(=O)c2cccnc2)sc2c1CCC2	101	1	-1	1.9	5	101	·	·	·
CC(=O)NNc1nc(-c2ccccc2)cs1	103	5	-5	1.3	-2	107	·	·	·
Oc1ccc(/C=N/Nc2nccnc2Cl)c(O)c1	94	·	7	1.2	10	90	·	·	·
COc1ccccc1C(=O)Nc1nc(-c2ccc(S(=O)(=O)N3CCOCC3)cc2)cs1	76	-18	25	0.28	76*	37	74*	20*	20*
Cc1ccc(S(=O)(=O)NCc2ccncc2)cc1	79	-11	23	0.94	68*	44	38	21*	25*
COc1ccccc1-c1nnc(SCC(=O)N2CCC(C)CC2)o1	101	33	-1	1.1	-18	117	·	·	·
COc1ccc(/C=N/NC(=O)C2C(C=C(Cl)Cl)C2(C)C)c(OC)c1 (centres undefined)	102	17	-3	1.1	13	97	·	·	·
COc1ccc(N2C(=O)CC(N(Cc3ccco3)C(=O)CCC(=O)O)C2=O)cc1 (centres undefined)	100	-13	-2	0.98	8	95	·	·	·
O=C(COC(=O)c1cccnc1Cl)NCC1CCCO1 (centres undefined)	87	12	14	0.99	-2	101	·	·	·
COc1ccc(CCNc2c(C)c(C)nc3ncnn23)cc1	78	-5	24	0.95	82*	36	85*	32*	26*
c1ccc(-c2noc(-c3ccc4c(c3)OCO4)n2)cc1	99	167*	-1	3.9*	66*	46	27	6	-63
COc1ccc2cc3cc(C(=O)Nc4cc(OC)c(OC)c(OC)c4)oc3nc2c1	100	-5	0	0.32	46*	64	33	8	-17
S=C(NCCc1ccccc1)Nc1cccc2cnccc12	76	6	26	0.97	68*	44	73*	25*	23*
Cc1cccc(-c2cc3nc4c(c(N5CCCC(O)C5)n3n2)CCC4)c1 (centres undefined)	88	2	13	0.37	10	92	·	·	·
CCCN1Cc2cccc(C(=O)NC(CC(=O)OCC)c3ccc(OCC)c(OC)c3)c2C1=O (centres undefined)	90	3	10	0.75	27	84	·	·	·
Cn1nc(CC(=O)NCc2ccc(C(F)(F)F)cc2)c2ccccc2c1=O	76	10	26	0.53	39	68	·	·	·
O=c1n(-c2ccccc2)c(=O)n2n1CC(O)C2	94	-8	4	0.97	18	91	·	·	·
SMILES	STAT1 act	APP 5'UTR act	STAT1 blocker	NF-kB expr up	STAT3 inh-1	STAT3 activator	STAT3 inh-2	NFkB inh STAT3ct	STAT1 inh 2
O=C(CCC(=O)OCc1ccc([N+](=O)[O-])cc1)Nc1ccccc1Cl	98	16	2	1.2	14	95	·	·	·
Cc1cccc(C)c1-n1c(C)nn(CC#N)c1=O	98	-3	0	1.1	10	96	·	·	·
CC(C)(C)n1ncc2c(=O)n(CC(=O)Nc3ccc(Cl)cc3)cnc21	96	-6	4	1.1	-11	111	·	·	·
Cc1nn2cc(-c3ncc(C(F)(F)F)cc3Cl)cnc2c1Br	129*	505*	-32	0.92	47*	63	47*	10	-43
c1ccc(-c2cc(CSc3nc4ccccc4[nH]3)on2)cc1	88	-12	13	0.79	46*	63	37	11	14
O=[N+]([O-])c1cc(S(=O)(=O)C(F)(F)F)ccc1Sc1nc2ccccc2s1	102	-2	-2	0.32	-8	106	·	·	·
CCC(=O)c1ccc(OCC(O)Cn2c(C)nc3ccccc32)cc1 (centres undefined)	74	8	30	0.57	64*	48	53*	14*	20*
COC(=O)c1ccc(-c2nc3cc(N)ccc3o2)cc1	106	-31	3	2.3	59*	52	31	1	-48
Cc1ccc2nc(-c3cccc(N)c3)[nH]c2c1	93	98	7	4.8*	66*	47	27	-10	-90
C=CCOc1c(Br)cc(/C=N/Nc2ccc(C(=O)O)cc2)cc1OCC	124	104	-27	2.1	8	96	·	·	·
N/C(=N\OC(=O)c1ccc(Cl)cc1Cl)c1ccc(Cl)cc1	128	15	-31	1.5	43	72	·	·	·
Fc1ccc(NC(=S)Nc2ccc(Cl)cc2Cl)cc1	109	2	-11	1.4	44*	65	41	-9	-8

Screens from PubChem.
